≈ marks a conversion by molar mass, not a printed value. Values belong to the compound of their own block, whether it stands above or below them.
Experiments:
Assay type in all cases: functional
Staphylococcus aureus = experiment: Antibacterial activity against Staphylococcus aureus after 16 to 18 hrs by serial dilution method; conditions: for MIC: Staphylococcus aureus
Method in brief: (§1)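 The test compound was dissolved in DMF and serially diluted. A standard drop of the prepared microbial culture was added to each dilution, and tubes were incubated at 37 °C for 16–18 h. MIC was taken as the highest dilution that stayed clear with no visible turbidity.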

Escherichia coli = experiment: Antibacterial activity against Escherichia coli after 16 to 18 hrs by serial dilution method; conditions: for MIC: Escherichia coli; method in brief: as §1
Pseudomonas aeruginosa = experiment: Antibacterial activity against Pseudomonas aeruginosa after 16 to 18 hrs by serial dilution method; conditions: for MIC: Pseudomonas aeruginosa; method in brief: as §1
Klebsiella pneumoniae = experiment: Antibacterial activity against Klebsiella pneumoniae after 16 to 18 hrs by serial dilution method; conditions: for MIC: Klebsiella pneumoniae
Talaromyces marneffei = experiment: Antifungal activity against Penicillium marneffei after 16 to 18 hrs by serial dilution method; conditions: for MIC: Talaromyces marneffei; method in brief: as §1
[1] = tested on: Trichophyton mentagrophytes; experiment: Antifungal activity against Trichophyton mentagrophytes after 16 to 18 hrs by serial dilution method; conditions: for MIC: Trichophyton mentagrophytes
Aspergillus flavus = experiment: Antifungal activity against Aspergillus flavus after 16 to 18 hrs by serial dilution method; conditions: for MIC: Aspergillus flavus; method in brief: as §1
Aspergillus fumigatus = experiment: Antifungal activity against Aspergillus fumigatus after 16 to 18 hrs by serial dilution method; conditions: for MIC: Aspergillus fumigatus

Compound: Cc1ccc(OCc2ccccc2-c2nnc(-c3ccc(Cl)cc3)o2)cc1
inhibition zone (IZ) (Staphylococcus aureus): <10 mm
MIC (Staphylococcus aureus): 25 µg/mL (≈ 66.3 µM)
inhibition zone (IZ) (Escherichia coli): <10 mm
MIC (Escherichia coli): 25 µg/mL (≈ 66.3 µM)
inhibition zone (IZ) (Pseudomonas aeruginosa): <10 mm
MIC (Pseudomonas aeruginosa): 25 µg/mL (≈ 66.3 µM)
inhibition zone (IZ) (Klebsiella pneumoniae): <10 mm
MIC (Klebsiella pneumoniae): 25 µg/mL (≈ 66.3 µM)
inhibition zone (IZ) (Talaromyces marneffei): <10 mm
MIC (Talaromyces marneffei): 25 µg/mL (≈ 66.3 µM)
inhibition zone (IZ) [1]: <10 mm
MIC [1]: 25 µg/mL (≈ 66.3 µM)
inhibition zone (IZ) (Aspergillus flavus): <10 mm
MIC (Aspergillus flavus): 25 µg/mL (≈ 66.3 µM)
inhibition zone (IZ) (Aspergillus fumigatus): <10 mm
MIC (Aspergillus fumigatus): 25 µg/mL (≈ 66.3 µM)

Compound: O=C(c1cc(Cl)ccc1NCn1nc(-c2ccccc2COc2ccc(Cl)cc2)oc1=S)C(F)(F)F
inhibition zone (IZ) (Staphylococcus aureus): <10 mm
MIC (Staphylococcus aureus): 25 µg/mL (≈ 45.1 µM)
inhibition zone (IZ) (Escherichia coli): <10 mm
MIC (Escherichia coli): 25 µg/mL (≈ 45.1 µM)
inhibition zone (IZ) (Pseudomonas aeruginosa): <10 mm
MIC (Pseudomonas aeruginosa): 25 µg/mL (≈ 45.1 µM)
inhibition zone (IZ) (Klebsiella pneumoniae): <10 mm
MIC (Klebsiella pneumoniae): 25 µg/mL (≈ 45.1 µM)
inhibition zone (IZ) (Talaromyces marneffei): <10 mm
MIC (Talaromyces marneffei): 25 µg/mL (≈ 45.1 µM)
inhibition zone (IZ) [1]: <10 mm
MIC [1]: 25 µg/mL (≈ 45.1 µM)
inhibition zone (IZ) (Aspergillus flavus): <10 mm
MIC (Aspergillus flavus): 25 µg/mL (≈ 45.1 µM)
inhibition zone (IZ) (Aspergillus fumigatus): <10 mm
MIC (Aspergillus fumigatus): 25 µg/mL (≈ 45.1 µM)

Compound: Cc1ccc(OCc2ccccc2-c2nn(CNc3cc(C)ccc3Cl)c(=S)o2)cc1
inhibition zone (IZ) (Staphylococcus aureus): <10 mm
MIC (Staphylococcus aureus): 25 µg/mL (≈ 55.3 µM)
inhibition zone (IZ) (Escherichia coli): <10 mm
MIC (Escherichia coli): 25 µg/mL (≈ 55.3 µM)
inhibition zone (IZ) (Pseudomonas aeruginosa): <10 mm
MIC (Pseudomonas aeruginosa): 25 µg/mL (≈ 55.3 µM)
inhibition zone (IZ) (Klebsiella pneumoniae): <10 mm
MIC (Klebsiella pneumoniae): 25 µg/mL (≈ 55.3 µM)
inhibition zone (IZ) (Talaromyces marneffei): <10 mm
MIC (Talaromyces marneffei): 25 µg/mL (≈ 55.3 µM)
inhibition zone (IZ) [1]: <10 mm
MIC [1]: 25 µg/mL (≈ 55.3 µM)
inhibition zone (IZ) (Aspergillus flavus): <10 mm
MIC (Aspergillus flavus): 25 µg/mL (≈ 55.3 µM)
inhibition zone (IZ) (Aspergillus fumigatus): <10 mm
MIC (Aspergillus fumigatus): 25 µg/mL (≈ 55.3 µM)

Continued by falling MIC (Staphylococcus aureus), values first:

MIC (Staphylococcus aureus): 25 µg/mL (≈ 73 µM)
MIC (Escherichia coli): 25 µg/mL (≈ 73 µM)
MIC (Pseudomonas aeruginosa): 25 µg/mL (≈ 73 µM)
MIC (Klebsiella pneumoniae): 25 µg/mL (≈ 73 µM)
MIC (Talaromyces marneffei): 25 µg/mL (≈ 73 µM)
MIC [1]: 25 µg/mL (≈ 73 µM)
MIC (Aspergillus flavus): 25 µg/mL (≈ 73 µM)
MIC (Aspergillus fumigatus): 25 µg/mL (≈ 73 µM)
Compound: Cc1ccccc1OCc1ccccc1-c1nnc(-c2ccccc2)o1
inhibition zone (IZ) (Staphylococcus aureus): <10 mm
inhibition zone (IZ) (Escherichia coli): <10 mm
inhibition zone (IZ) (Pseudomonas aeruginosa): <10 mm
inhibition zone (IZ) (Klebsiella pneumoniae): <10 mm
inhibition zone (IZ) (Talaromyces marneffei): <10 mm
inhibition zone (IZ) [1]: <10 mm
inhibition zone (IZ) (Aspergillus flavus): <10 mm
inhibition zone (IZ) (Aspergillus fumigatus): <10 mm

MIC (Staphylococcus aureus): 25 µg/mL (≈ 72.1 µM)
MIC (Escherichia coli): 25 µg/mL (≈ 72.1 µM)
MIC (Pseudomonas aeruginosa): 25 µg/mL (≈ 72.1 µM)
MIC (Klebsiella pneumoniae): 25 µg/mL (≈ 72.1 µM)
MIC (Talaromyces marneffei): 25 µg/mL (≈ 72.1 µM)
MIC [1]: 25 µg/mL (≈ 72.1 µM)
MIC (Aspergillus flavus): 25 µg/mL (≈ 72.1 µM)
MIC (Aspergillus fumigatus): 25 µg/mL (≈ 72.1 µM)
Compound: CCSc1nnc(-c2ccccc2COc2ccc(Cl)cc2)o1
inhibition zone (IZ) (Staphylococcus aureus): <10 mm
inhibition zone (IZ) (Escherichia coli): <10 mm
inhibition zone (IZ) (Pseudomonas aeruginosa): <10 mm
inhibition zone (IZ) (Klebsiella pneumoniae): <10 mm
inhibition zone (IZ) (Talaromyces marneffei): <10 mm
inhibition zone (IZ) [1]: <10 mm
inhibition zone (IZ) (Aspergillus flavus): <10 mm
inhibition zone (IZ) (Aspergillus fumigatus): <10 mm

MIC (Staphylococcus aureus): 25 µg/mL (≈ 55.3 µM)
MIC (Escherichia coli): 25 µg/mL (≈ 55.3 µM)
MIC (Pseudomonas aeruginosa): 25 µg/mL (≈ 55.3 µM)
MIC (Klebsiella pneumoniae): 25 µg/mL (≈ 55.3 µM)
MIC (Talaromyces marneffei): 25 µg/mL (≈ 55.3 µM)
MIC [1]: 25 µg/mL (≈ 55.3 µM)
MIC (Aspergillus flavus): 25 µg/mL (≈ 55.3 µM)
MIC (Aspergillus fumigatus): 25 µg/mL (≈ 55.3 µM)
Compound: Cc1ccc(Cl)c(NCn2nc(-c3ccccc3COc3ccccc3C)oc2=S)c1
inhibition zone (IZ) (Staphylococcus aureus): <10 mm
inhibition zone (IZ) (Escherichia coli): <10 mm
inhibition zone (IZ) (Pseudomonas aeruginosa): <10 mm
inhibition zone (IZ) (Klebsiella pneumoniae): <10 mm
inhibition zone (IZ) (Talaromyces marneffei): <10 mm
inhibition zone (IZ) [1]: <10 mm
inhibition zone (IZ) (Aspergillus flavus): <10 mm
inhibition zone (IZ) (Aspergillus fumigatus): <10 mm

MIC (Staphylococcus aureus): 12.5 µg/mL (≈ 29.6 µM)
MIC (Escherichia coli): 12.5 µg/mL (≈ 29.6 µM)
MIC (Pseudomonas aeruginosa): 12.5 µg/mL (≈ 29.6 µM)
MIC (Klebsiella pneumoniae): 12.5 µg/mL (≈ 29.6 µM)
MIC (Talaromyces marneffei): 12.5 µg/mL (≈ 29.6 µM)
MIC [1]: 12.5 µg/mL (≈ 29.6 µM)
MIC (Aspergillus flavus): 12.5 µg/mL (≈ 29.6 µM)
MIC (Aspergillus fumigatus): 12.5 µg/mL (≈ 29.6 µM)
Compound: Cc1cccc(CSc2nnc(-c3ccccc3COc3ccc(Cl)cc3)o2)c1
inhibition zone (IZ) (Staphylococcus aureus): 11 mm
inhibition zone (IZ) (Escherichia coli): 11 mm
inhibition zone (IZ) (Pseudomonas aeruginosa): 11 mm
inhibition zone (IZ) (Klebsiella pneumoniae): 11 mm
inhibition zone (IZ) (Talaromyces marneffei): 11 mm
inhibition zone (IZ) [1]: 11 mm
inhibition zone (IZ) (Aspergillus flavus): 11 mm
inhibition zone (IZ) (Aspergillus fumigatus): 11 mm

Source: ChEMBL document CHEMBL1275272, “Synthesis, characterization and antimicrobial activity of some disubstituted 1,3,4-oxadiazoles carrying 2-(aryloxymethyl)phenyl moiety” (2010)
